In ChEMBL document CHEMBL1955778, “Design and synthesis of novel 7-aminoquinazoline derivatives: antitumor and anticonvulsant activities” (Bioorg Med Chem Lett, 2012):

What was measured:
[1] = tested on: Mus musculus; assay: Anticonvulsant activity in mouse assessed as protection against strychnine-induced seizure at 1 mmol/kg, ip administered 30 min prior to strychnine-challenge measured after 60 mins relative to control; format: functional
[2] = tested on: Mus musculus; assay: Anticonvulsant activity in mouse assessed as protection against maximal electroshock-induced seizure at 1 mmol/kg, ip administered 30 min prior to maximal electroshock-challenge measured after 60 mins relative to control; format: functional
[3] = tested on: Mus musculus; assay: Anticonvulsant activity in mouse assessed as protection against pentylenetetrazol-induced seizure at 1 mmol/kg, ip administered 30 min prior to pentylenetetrazol-challenge measured after 60 mins relative to control; format: functional
[4] = tested on: Mus musculus; assay: Anticonvulsant activity in mouse assessed as protection against picrotoxin-induced seizure at 1 mmol/kg, ip administered 30 min prior to picrotoxin-challenge measured after 60 mins relative to control; format: functional
[5] = Neurotoxicity in ip dosed mouse assessed as impaired motor coordination administered 30 mins prior to test by chimney test; format: toxicity, organism-based; details: in vivo
In short: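 Mice, Chimney test. TD50 is the dose that produces minimal neurological toxicity (impaired motor coordination) in 50% of animals, estimated from testing at several doses.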

[6] = tested on: Mus musculus; assay: Anticonvulsant activity in ip dosed mouse assessed as protection against pentylenetetrazol-induced seizure administered 30 min prior to pentylenetetrazol-challenge measured after 60 mins; format: functional
In short: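 Mice received several doses for quantification. ED50 taken as the dose protecting 50% of mice against pentylenetetrazol-induced seizures.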

[7] = Toxicity in ip dose mouse assessed as mortality; format: organism-based; details: in vivo
In short: (§1)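 In mice, LD50 is the dose causing 50% mortality. ED50 is the dose protecting 50% of mice against pentylenetetrazole-induced seizures. Therapeutic index = LD50/ED50.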

[8] = Therapeutic index, ratio of LD50 for mouse to ED50 for pentylenetetrazol-induced seizure in mouse; format: organism-based; details: in vivo, read-out: Ratio LD50/ED50; in short: as §1
[9] = species on record: Mus musculus; assay: Protective index, ratio of TD50 for mouse to ED50 for pentylenetetrazol-induced seizure in mouse; format: functional
In short: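 Mice. Index is TD50/ED50. TD50 is the dose causing minimal neurological toxicity in 50% of mice in the Chimney test. ED50 is the dose protecting 50% of mice against pentylenetetrazole-induced seizures. Both are estimated from testing at several doses.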

[10] = tested on: T47D; assay: Growth inhibition of human T47D cells at 10 uM relative to control; format: functional; details: read-out: GI
In short: (§2)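 Single-dose screen across the 60-cell-line human tumor panel at 10 μM. Growth inhibition is reported as a percentage, taken as 100 minus the % growth relative to untreated control.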

[11] = tested on: K562; assay: Growth inhibition of human K562 cells at 10 uM relative to control; format: functional; details: read-out: GI
In short: (§3)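 Each cell line in a 60-line human tumour panel exposed to one 10 μM concentration. Growth inhibition percentage computed as 100 minus the percentage activity relative to control.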

[12] = tested on: U-251; assay: Growth inhibition of human U251 cells at 10 uM relative to control; format: functional; details: read-out: GI; in short: as §2
[13] = tested on: LOX IMVI; assay: Growth inhibition of human LOXIMVI cells at 10 uM relative to control; format: functional; details: read-out: GI; in short: as §3
[14] = tested on: UACC-62; assay: Growth inhibition of human UACC62 cells at 10 uM relative to control; format: functional; details: read-out: GI; in short: as §2
[15] = tested on: BT-549; assay: Growth inhibition of human BT549 cells at 10 uM relative to control; format: functional; details: read-out: GI; in short: as §3
[16] = tested on: MDA-MB-435; assay: Growth inhibition of human MDA-MB-435 cells at 10 uM relative to control; format: functional; details: read-out: GI; in short: as §3
[17] = tested on: RPMI-8226; assay: Growth inhibition of human RPMI8226 cells at 10 uM relative to control; format: functional; details: read-out: GI; in short: as §3
[18] = tested on: MOLT-4; assay: Growth inhibition of human MOLT4 cells at 10 uM relative to control; format: functional; details: read-out: GI; in short: as §3
[19] = tested on: CCRF-CEM; assay: Growth inhibition of human CCRF-CEM cells at 10 uM relative to control; format: functional; details: read-out: GI; in short: as §3
[20] = tested on: A498; assay: Growth inhibition of human A498 cells at 10 uM relative to control; format: functional; details: read-out: GI; in short: as §3
[21] = tested on: HT-29; assay: Growth inhibition of human HT-29 cells at 10 uM relative to control; format: functional; details: read-out: GI; in short: as §3
[22] = tested on: SF-295; assay: Growth inhibition of human SF295 cells at 10 uM relative to control; format: functional; details: read-out: GI; in short: as §3
[23] = tested on: SR; assay: Growth inhibition of human SR cells at 10 uM relative to control; format: functional; details: read-out: GI; in short: as §2
[24] = tested on: EKVX; assay: Growth inhibition of human EKVX cells at 10 uM relative to control; format: functional; details: read-out: GI; in short: as §3
[25] = tested on: HL-60(TB); assay: Growth inhibition of human HL-60(TB) cells at 10 uM relative to control; format: functional; details: read-out: GI
In short: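 Single-dose screen at 10 μM across the 60-cell-line tumour panel. Percent growth inhibition = 100 minus percent growth activity relative to untreated control.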

[26] = tested on: HCT-15; assay: Growth inhibition of human HCT15 cells at 10 uM relative to control; format: functional; details: read-out: GI; in short: as §3
[27] = tested on: UACC-257; assay: Growth inhibition of human UACC257 cells at 10 uM relative to control; format: functional; details: read-out: GI; in short: as §2
[28] = tested on: MDA-MB-231; assay: Growth inhibition of human MDA-MB-231 cells at 10 uM relative to control; format: functional; details: read-out: GI; in short: as §3
[29] = tested on: UO-31; assay: Growth inhibition of human UO31 cells at 10 uM relative to control; format: functional; details: read-out: GI; in short: as §2
[30] = tested on: ACHN; assay: Growth inhibition of human ACHN cells at 10 uM relative to control; format: functional; details: read-out: GI; in short: as §3
[31] = tested on: KM12; assay: Growth inhibition of human KM12 cells at 10 uM relative to control; format: functional; details: read-out: GI; in short: as §3
[32] = tested on: A549; assay: Growth inhibition of human A549 cells at 10 uM relative to control; format: functional; details: read-out: GI; in short: as §3
[33] = tested on: NCI-H522; assay: Growth inhibition of human NCI-H522 cells at 10 uM relative to control; format: functional; details: read-out: GI; in short: as §3
[34] = tested on: MDA-MB-468; assay: Growth inhibition of human MDA-MB-468 cells at 10 uM relative to control; format: functional; details: read-out: GI; in short: as §3
[35] = tested on: PC-3; assay: Growth inhibition of human PC3 cells at 10 uM relative to control; format: functional; details: read-out: GI; in short: as §3
[36] = tested on: MCF7; assay: Growth inhibition of human MCF7 cells at 10 uM relative to control; format: functional; details: read-out: GI; in short: as §3
[37] = tested on: SK-MEL-28; assay: Growth inhibition of human SK-MEL-28 cells at 10 uM relative to control; format: functional; details: read-out: GI; in short: as §3
[38] = tested on: SNB-75; assay: Growth inhibition of human SNB75 cells at 10 uM relative to control; format: functional; details: read-out: GI; in short: as §2
[39] = tested on: SK-OV-3; assay: Growth inhibition of human SKOV3 cells at 10 uM relative to control; format: functional; details: read-out: GI; in short: as §3

| Structure (SMILES) | Activity [1] | Activity [2] | Activity [3] | Activity [4] | TD50 at 0.5 h [5] | ED50 [6] | LD50 [7] | selectivity ratio [8] | Ratio TD50/ED50 [9] | inhibition of growth at 10 µM [11] | inhibition of growth at 10 µM [12] | inhibition of growth at 10 µM [13] | inhibition of growth at 10 µM [14] | inhibition of growth at 10 µM [16] | inhibition of growth at 10 µM [17] | inhibition of growth at 10 µM [18] | inhibition of growth at 10 µM [19] | inhibition of growth at 10 µM [21] | inhibition of growth at 10 µM [22] | inhibition of growth at 10 µM [23] | further results |
| --- | --- | --- | --- | --- | --- | --- | --- | --- | --- | --- | --- | --- | --- | --- | --- | --- | --- | --- | --- | --- | --- |
| Cc1ccccc1-n1c(C)nc2cc(/N=C/c3ccccc3)ccc2c1=O | 0% | 50% | 0% |  |  |  |  |  |  |  |  |  |  |  |  |  |  |  |  |  |  |
| Cc1ccccc1-n1c(C)nc2cc(/N=C/c3ccc(Cl)cc3)ccc2c1=O | 0% | 100% | 100% | 50% | 890 µmol/kg | 350 µmol/kg | 1810 µmol/kg | 4.6 | 2.54 |  |  |  |  |  |  |  |  |  |  |  |  |
| Cc1ccccc1-n1c(C)nc2cc(NC(=O)c3cccs3)ccc2c1=O |  |  |  |  |  |  |  |  |  | 12.8% | 12% | 4.2% | 8% | 6% | 8% | 25.6% | 12.2% | 11% | 6% | 21% | inhibition of growth at 10 µM [10]: 7.8%; inhibition of growth at 10 µM [15]: 8%; inhibition of growth at 10 µM [20]: 9%; inhibition of growth at 10 µM [24]: 11%; inhibition of growth at 10 µM [25]: 19.2% |
| Cc1ccccc1-n1c(C)nc2cc(/N=C/c3ccco3)ccc2c1=O | 0% | 50% | 0% |  |  |  |  |  |  |  |  |  |  |  |  |  |  |  |  |  |  |
| Cc1ccccc1-n1c(C)nc2cc(N3C(=O)C=CC3=O)ccc2c1=O | 0% | 33% | 0% |  |  |  |  |  |  |  |  |  |  |  |  |  |  |  |  |  |  |
| Cc1ccccc1-n1c(C)nc2cc(N3C(=O)CSC3c3ccc(F)cc3)ccc2c1=O (centres undefined) | 0% | 100% | 100% | 75% | 560 µmol/kg | 400 µmol/kg | 1020 µmol/kg | 2.55 | 1.4 | 10% | 11% | 5% | 14% | 9.7% | 10% | 28.9% | 13.2% | 3% | 7% | 4% | inhibition of growth at 10 µM [26]: 5%; inhibition of growth at 10 µM [27]: 9%; inhibition of growth at 10 µM [28]: 8%; inhibition of growth at 10 µM [29]: 11.7%; inhibition of growth at 10 µM [30]: 3%; inhibition of growth at 10 µM [31]: 4%; inhibition of growth at 10 µM [32]: 2%; inhibition of growth at 10 µM [33]: 18%; inhibition of growth at 10 µM [34]: 2.5%; inhibition of growth at 10 µM [35]: 12.2%; inhibition of growth at 10 µM [36]: 9%; inhibition of growth at 10 µM [37]: 11%; inhibition of growth at 10 µM [38]: 8.5%; inhibition of growth at 10 µM [39]: 3%; inhibition of growth at 10 µM [25]: 7% |
